Source: PubChem BioAssay
The source made the active and inactive calls.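 How the source made its calls, unless noted: active means visually confirmed hit in the image check and inhibition above 20%; inconclusive means visually confirmed hit but inhibition not above 20%; inactive means no visual hit in the image check.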

Columns and labels:
[1] = inhibitors of TNFa-induced NFkB p65 translocation, primary screen, imaging, HUVEC, MLSMR starter and 10KST1 sets (AID 438;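 active means inhibition above 20% together with a positive visual image hit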;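 further: compound added about 3h40 before a 20 min TNFalpha stimulation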;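 on inhibition: signal is the nuclear over cytoplasmic p65 intensity ratio per well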); details: HUVEC TNFa-induced p65 nuclear translocation; cell count: measured here: nuclei count (cytotoxicity indicator), at 2.08 µM; inhibition: at 2 µM, stronger effect = higher value, 0% TNFa-plus-vehicle, 100% no-TNFa wells
[2] = endothelial E-selectin expression blockers – imaging, HUVEC, immunofluorescence, MLSMR starter and 10KST1 sets, primary screen (AID 487); details: HUVEC TNFalpha-induced E-selectin immunofluorescence imaging, at 2 µM; inhibition: stronger effect = higher value; nuclei count: measured here: cell number, toxicity;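 on inhibition: signal is fraction of cell area covered by stained E-selectin grains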;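 on nuclei count: 100% = median nuclei count of all wells on the same plate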
[3] = Primary imaging screen for DUSP6 inhibitors that restore phospho-Erk in transfected HeLa cells, chemical complementation (AID 609;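 active means compounds giving at least 50% inhibition in the cell-based MKP-3 phosphatase rescue imaging test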;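 on inhibition: phospho-Erk level distribution per well compared with pooled transfected vehicle control wells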); details: HeLa MKP-3 transfected, phospho-Erk imaging KS statistic, at 10 µM, cells stimulated with TPA for 15 min
[4] = target: Dual specificity protein phosphatase 6 (Homo sapiens) (UniProt Q16828); assay: as above; details: HeLa MKP-3 transfected, phospho-Erk imaging KS statistic; at 10 µM; stronger effect = higher value; cells stimulated with TPA for 15 min
Chain of Dual specificity protein phosphatase 6 (Homo sapiens) (Q16828 whole entry, looked up): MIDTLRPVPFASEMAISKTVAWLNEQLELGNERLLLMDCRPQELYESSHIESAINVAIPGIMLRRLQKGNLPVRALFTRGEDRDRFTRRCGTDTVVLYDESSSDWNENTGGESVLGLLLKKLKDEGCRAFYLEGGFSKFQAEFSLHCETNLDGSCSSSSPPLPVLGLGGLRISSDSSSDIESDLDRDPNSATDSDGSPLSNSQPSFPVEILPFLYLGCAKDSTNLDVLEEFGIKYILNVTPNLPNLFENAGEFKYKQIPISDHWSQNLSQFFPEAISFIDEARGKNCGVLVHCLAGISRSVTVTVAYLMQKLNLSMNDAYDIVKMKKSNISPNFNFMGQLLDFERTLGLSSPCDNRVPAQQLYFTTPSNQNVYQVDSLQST

[5] = target: Voltage-gated potassium channel subunit beta-2 (Rattus norvegicus) (UniProt P62483); assay: inhibitors of rat Kvbeta2 reductase activity – biochemical, NADPH fluorescence, primary screen (AID 622;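 active means fluorescence slope higher than the sample average by over 3 SD, cut at about -0.22 in these data, passing the limit was not always enough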;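 further: slope of raw intensity against log time taken from 70 to 1610 s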); details: recombinant KvBeta, 4-cyanobenzaldehyde reduction, at 10 µM, stronger effect = higher value
Chain of Voltage-gated potassium channel subunit beta-2 (Rattus norvegicus) (P62483 whole entry, looked up): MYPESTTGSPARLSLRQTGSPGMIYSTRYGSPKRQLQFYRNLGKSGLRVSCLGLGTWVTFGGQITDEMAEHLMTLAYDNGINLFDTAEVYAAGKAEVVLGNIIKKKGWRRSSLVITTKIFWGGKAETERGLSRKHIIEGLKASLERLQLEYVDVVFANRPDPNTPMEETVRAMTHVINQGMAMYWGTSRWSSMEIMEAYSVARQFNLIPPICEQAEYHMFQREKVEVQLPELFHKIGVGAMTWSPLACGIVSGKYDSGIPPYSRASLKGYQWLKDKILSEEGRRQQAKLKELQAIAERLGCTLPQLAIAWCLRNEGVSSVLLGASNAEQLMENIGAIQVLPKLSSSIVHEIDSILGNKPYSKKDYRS

[6] = target: Voltage-gated potassium channel subunit beta-2 (Rattus norvegicus) (UniProt P62483); assay: enhancers of rat Kvbeta2 NADPH turnover – biochemical, NADPH fluorescence, primary screen (AID 623;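 active means NADPH fluorescence slope more negative than the mean of all samples by about 3 SD, 99.7% confidence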;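 further: fluorescence intensity change per second fitted from 20 to 320 s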); details: Recombinant KvBeta, NADPH fluorescence decrease slope, 10 min; at 10 µM; stronger effect = lower value
[7] = target: Muscarinic acetylcholine receptor M4 (Homo sapiens) (UniProt P08173); assay: M4-linked GIRK flux change, two-sided – cell-based, HEK293 M4/GIRK, thallium flux, BTC-AM, M4 allosteric agonist project, primary screen (AID 625;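 active means fluorescence slope after compound addition differing from the mean of all tested samples at 99.7% confidence, mostly higher but some lower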;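 further: thallium influx through GIRK channels coupled to M4 in HEK293 cells with BTC-AM dye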); details: at 10 µM, actives lie on both sides
Chain of Muscarinic acetylcholine receptor M4 (Homo sapiens) (P08173 whole entry, looked up): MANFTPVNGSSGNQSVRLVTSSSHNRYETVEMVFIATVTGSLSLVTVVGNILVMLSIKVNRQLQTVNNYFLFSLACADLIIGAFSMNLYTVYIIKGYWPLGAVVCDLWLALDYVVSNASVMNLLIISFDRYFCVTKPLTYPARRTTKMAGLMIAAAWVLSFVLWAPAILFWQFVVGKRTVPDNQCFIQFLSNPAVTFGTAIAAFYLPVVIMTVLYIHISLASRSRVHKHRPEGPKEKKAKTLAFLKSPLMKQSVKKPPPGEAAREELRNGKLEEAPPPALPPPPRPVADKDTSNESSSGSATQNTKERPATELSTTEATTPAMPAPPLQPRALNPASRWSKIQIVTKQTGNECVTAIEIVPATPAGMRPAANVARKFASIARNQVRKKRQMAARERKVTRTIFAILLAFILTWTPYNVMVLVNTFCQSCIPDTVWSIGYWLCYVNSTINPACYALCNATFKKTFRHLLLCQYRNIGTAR
Outline: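 Assay system: HEK293 cells with M4 receptor and GIRK channels / Controls: carbachol and DMSO controls / Schedule: 1 h dye loading, 2 min kinetic read / Technique: kinetic fluorescence with BTC-AM dye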

[8] = inhibitors of larval lipid processing in zebrafish, primary screen, whole organism, PED6 fluorescence, gall bladder and intestine (AID 686;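 active means a full or partial loss of lipid-probe fluorescence in the fish gall bladder, intestine or both, judged by eye; inactive means no fluorescence loss, or compound toxic to the fish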;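 further: larvae 5 to 7 days old with five fish per well; signal comes from phospholipase A2 cleavage of quenched PED6 carried via bile; overnight exposure to compound and PED6 before scoring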); details: Zebrafish larvae PED6 lipid processing, fluorescence scoring; screened at 20 µM (by protocol)
Outline: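 Doses: 20 µM single dose. Test system: live zebrafish larvae aged 5-7 days, whole organism. Quantity: five larvae per well. Measured by: By-eye fluorescence microscopy. Reagent: ingested quenched lipid PED6 at 100 nM. Read-out: visual per-well fluorescence inhibition score. Times: overnight exposure of larvae to compound plus PED6.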

[9] = loss of swimming-algae plug formation – whole organism, Chlamydomonas reinhardtii, WT vs cilia-less mutant, absorbance, 96-well, primary screen (AID 463189;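 active means inhibition at or above 50% relative to wild type and mutant plate controls; inactive means inhibition below 50%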;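 further: 0% = wild type cc124 cells in DMSO and 100% = ciliumless bld1 mutant cells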); details: Chlamydomonas reinhardtii gravitaxis, OD600 absorbance, 2 days; at 10 µM; stronger effect = higher value
[10] = measured here: cell density z-score
[11] = measured here: nuclear c-Myc green intensity z-score
[12] = measured here: nuclear pErk red intensity z-score, stronger effect = higher value

Row | SMILES | cell count [1] | inhibition [1] | inhibition [2] | nuclei count [2] [%] | z-score [3, 10] | z-score [3, 11] | z-score [3, 12] | inhibition [4] | fluorescence slope [5] | NADPH fluorescence slope [6] | fluorescence slope [7] | outcome [8] | inhibition [9]
1 | CC(Sc1ccc2ccccc2n1)C(=O)O (stereo unspecified) | 709 | -5.5% (inactive) | 23% (inactive) | 185 | 0.12 | 0.234 | -0.321 | 7.21% (inactive) | -0.478 (inactive) | -9e-05 (inactive) | 0.00615 (inactive) | inactive | -8.1% (inactive)
2 | COc1ccc(C2NC(=O)NC(O)(C(F)(F)F)C2C(=O)c2ccc(F)cc2)cc1 (stereo unspecified) | 632 | 6.6% (inactive) | -68.3% (inactive) | 159 | -1.22 | 1.16 | 0.887 | -0.674% (inactive) | -0.479 (inactive) | -5.2e-05 (inactive) | 0.00666 (inactive) | inactive | -6.15% (inactive)
3 | Cn1c(Cn2cnc(Cl)c2Cl)nc2ccccc21 | 583 | 0.2% (inactive) | -75.8% (inactive) | 138 | 0.873 | 1.34 | 0.561 | 12.8% (inactive) | -0.454 (inactive) | -8.5e-05 (inactive) | 0.00447 (inactive) | inactive | 21.9% (inactive)
4 | C=CCN=C(C)C1=C(O)CCC1=O | 637 | 3.3% (inactive) | -33.6% (inactive) | 116 | -0.646 | 0.913 | -0.284 | -2.09% (inactive) | -0.445 (inactive) | -6.8e-05 (inactive) | 0.0054 (inactive) | inactive | 11.3% (inactive)
5 | O=C(NCc1ccccc1)/C(=N\O)c1ccccc1 | 517 | -5.4% (inactive) | 3.5% (inactive) | 157 | 0.588 | 0.215 | 0.627 | -1.98% (inactive) | -0.382 (inactive) | -1.6e-05 (inactive) | 0.00503 (inactive) | inactive | -1.95% (inactive)
6 | CC1(C(=O)CSc2nc3ccccc3[nH]2)CCC(=O)O1 (stereo unspecified) | 631 | -2% (inactive) | -8.2% (inactive) | 115 | -2.03 | -0.005 | -0.394 | -13.3% (inactive) | -0.508 (inactive) | -1.8e-05 (inactive) | 0.0059 (inactive) | inactive | 0.18% (inactive)
7 | CCNc1sc(C(=O)c2cccs2)c(N)c1C#N | 583 | 0.3% (inactive) | -26.4% (inactive) | 114 | 0.394 | -0.752 | 0.076 | 10.9% (inactive) | -0.442 (inactive) | -4.6e-05 (inactive) | 0.00473 (inactive) | inactive | 24.6% (inactive)
8 | O=C1NC(=O)C(c2cn(-c3ccccc3)nc2-c2ccc(F)cc2)N1 (stereo unspecified) | 664 | 1.3% (inactive) | -12.6% (inactive) | 115 | 0.135 | -0.561 | -0.862 | 3.49% (inactive) | -0.46 (inactive) | -5.3e-05 (inactive) | 0.005 (inactive) | inactive | 2.79% (inactive)
9 | Cn1c(OCc2cccnc2)nc2c1c(=O)n(Cc1ccc(Br)cc1)c(=O)n2C | 723 | -15.3% (inactive) | -75% (inactive) | 172 | -1.07 | -0.35 | 0.344 | -5.95% (inactive) | -0.475 (inactive) | -4e-05 (inactive) | 0.00549 (inactive) | inactive | 32.6% (inactive)
10 | CCCc1cc(=O)oc2c(CN3CCCC3)c(O)ccc12 | 571 | -10.8% (inactive) | -11.6% (inactive) | 118 | 0.0938 | -0.952 | -1.55 | 0.671% (inactive) | -0.0292 (inactive) | 1.1e-05 (inactive) | 0.0058 (inactive) | inactive | -1.86% (inactive)
11 | CC(C)COc1ccc(C(=O)NC(CC(C)C)C(=O)O)cc1 (stereo unspecified) | 649 | 9.2% (inactive) | -19.5% (inactive) | 84.1 | -0.492 | 0.0237 | 0.136 | -13.3% (inactive) | -0.484 (inactive) | -4.8e-05 (inactive) | 0.00574 (inactive) | inactive | 25.1% (inactive)
12 | COc1cccc(C2C(C(=O)c3sc(C)nc3C)=C(O)C(=O)N2CCN2CCOCC2)c1OC (stereo unspecified) | 403 | -3.3% (inactive) | -65.8% (inactive) | 140 | -0.517 | 0.521 | 0.668 | 18.2% (inactive) | -0.47 (inactive) | -0.000114 (inactive) | 0.00521 (inactive) | inactive | 4.67% (inactive)
13 | Cc1ccc(Cn2ncc3c(N4CCN(Cc5ccc(Cl)cc5)CC4)ncnc32)cc1 | 549 | 22.5% (active) | -21.2% (inactive) | 134 | -0.467 | 0.343 | 1.03 | 5.95% (inactive) | -0.368 (inactive) | -6.6e-05 (inactive) | 0.00938 (inactive) | inactive | 60.8% (active)
14 | O=C1CC(C(=O)O)c2ccccc2N1 (stereo unspecified) | 589 | 5.9% (inactive) | -180% (inactive) | 135 | 0.749 | 0.0521 | -0.602 | 15.4% (inactive) | -0.465 (inactive) | -0.000133 (inactive) | 0.00465 (inactive) | inactive | 6% (inactive)
15 | Cc1ccc2cc(CNC(C)C)c(=O)[nH]c2c1 | 529 | -8.4% (inactive) | 12.9% (inactive) | 99.8 | 2.86 | -1.18 | -1.89 | 37.7% (inactive) | -0.49 (inactive) | -2.7e-05 (inactive) | 0.00672 (inactive) | inactive | -6.41% (inactive)
16 | CCOC(=O)C1CCN(c2ncnc3c2cnn3-c2ccc(OC)cc2)CC1 | 680 | -2.1% (inactive) | -138% (inactive) | 191 | 0.032 | -0.586 | 0.421 | 13.4% (inactive) | -0.405 (inactive) | -3.9e-05 (inactive) | 0.00612 (inactive) | inactive | -3.46% (inactive)
17 | CCCNC1=C(C)C(=O)CC1 | 602 | -0.5% (inactive) | -37.1% (inactive) | 120 | -1.42 | 0.756 | 1.36 | -0.233% (inactive) | -0.481 (inactive) | -4.1e-05 (inactive) | 0.00471 (inactive) | inactive | 3.26% (inactive)
18 | Cc1cc(=O)oc2cc(OCC(=O)NCc3cccnc3)ccc12 | 618 | 9% (inactive) | -1.6% (inactive) | 105 | -0.419 | -0.48 | 0.0246 | -3.95% (inactive) | -0.428 (inactive) | -5e-05 (inactive) | 0.00447 (inactive) | inactive | -0.087% (inactive)
19 | CCc1nc(N2CCCC2)c(C#N)c2c1CCCC2 | 422 | 2.1% (inactive) | -71.3% (inactive) | 118 | -1.3 | 0.104 | 0.215 | -6.59% (inactive) | -0.506 (inactive) | 3e-05 (inactive) | 0.00476 (inactive) | inactive | -11.4% (inactive)
20 | CC(C)OC(=O)c1c2nc3ccccc3nc2n2c1[nH]c(=O)c1ccccc12 | 519 | 4% (inactive) | -30.4% (inactive) | 96.9 | 1.31 | -1.51 | -0.702 | 16.5% (inactive) | -0.445 (inactive) | 2e-05 (inactive) | 0.069 (active) | inactive | 6.9% (inactive)
21 | CCCSc1nnc(NC(=O)Nc2ccc(F)cc2)s1 | 660 | -13.9% (inactive) | -24% (inactive) | 182 | 0.28 | -1.17 | -0.511 | 20.2% (inactive) | -0.488 (inactive) | -6.8e-05 (inactive) | 0.00807 (inactive) | inactive | 6.75% (inactive)
22 | Cn1c(=O)c2c(nc(NCc3ccc4c(c3)OCO4)n2Cc2ccccc2)n(C)c1=O | 656 | -20.1% (inactive) | -108% (inactive) | 96.2 | -0.797 | -1.34 | -1.17 | -7.93% (inactive) | -0.5 (inactive) | -0.000109 (inactive) | 0.00776 (inactive) | inactive | -2.21% (inactive)
23 | CC1=C(C#N)C(=O)OC(C)(C)C1 | 660 | -3.9% (inactive) | -22.9% (inactive) | 101 | -2.1 | 0.204 | -1.02 | -1.98% (inactive) | -0.489 (inactive) | -7.4e-05 (inactive) | 0.00496 (inactive) | inactive | -18.3% (inactive)
24 | COc1ccc(C2CC(c3ccc(C)cc3)Nc3nc(N)nn32)cc1 (stereo unspecified) | 390 | 2.2% (inactive) | -104% (inactive) | 145 | -0.765 | 2.44 | -0.827 | 9.82% (inactive) | -0.447 (inactive) | -7.3e-05 (inactive) | 0.00548 (inactive) | inactive | -10.9% (inactive)
25 | COC(=O)[C@H]1CCCN1C(=O)Nc1cccc(Oc2c(F)c(F)c(F)c(F)c2F)c1 | 709 | -2.1% (inactive) | 2.5% (inactive) | 205 | 0.848 | 0.709 | 0.784 | 13.4% (inactive) | -0.396 (inactive) | -4.7e-05 (inactive) | 0.00536 (inactive) | inactive | 36.9% (inactive)
26 | CCOc1ccc2nc(NC(NC(=O)CC)(C(=O)OC)C(F)(F)F)sc2c1 (stereo unspecified) | 362 | -7% (inactive) | -214% (inactive) | 195 | -0.714 | 0.587 | 0.266 | 3.42% (inactive) | -0.424 (inactive) | -8.8e-05 (inactive) | 0.00487 (inactive) | inactive | -2.07% (inactive)
27 | O=C(Nc1ncccc1Cl)c1cccc(F)c1 | 527 | 0.8% (inactive) | 19.5% (inactive) | 88.6 | -1.41 | 0.161 | -0.3 | 3.42% (inactive) | -0.419 (inactive) | 1.2e-05 (inactive) | 0.0047 (inactive) | inactive | 34.1% (inactive)
